Legend:
Acetylcholinesterase [1] = target: T1, Acetylcholinesterase (Homo sapiens, UniProt P22303); test: Inhibition of AChE (unknown origin) using acetylthiocholine iodide as substrate at 0.5 mM preincubated for 30 mins before substrate addition measured after 30 mins by Ellman method relative to control
Acetylcholinesterase [2] = target: T1, Acetylcholinesterase; test: Inhibition of AChE (unknown origin) using acetylthiocholine iodide as substrate […] measured after 30 mins by Ellman method
Cholinesterase [3] = target: T2, Cholinesterase (Homo sapiens, UniProt P06276); test: Inhibition of BChE (unknown origin) using butyrylthiocholine chloride as substrate at 0.5 mM preincubated for 30 mins before substrate addition measured after 30 mins by Ellman method relative to control
T2 sequence (P06276 whole entry): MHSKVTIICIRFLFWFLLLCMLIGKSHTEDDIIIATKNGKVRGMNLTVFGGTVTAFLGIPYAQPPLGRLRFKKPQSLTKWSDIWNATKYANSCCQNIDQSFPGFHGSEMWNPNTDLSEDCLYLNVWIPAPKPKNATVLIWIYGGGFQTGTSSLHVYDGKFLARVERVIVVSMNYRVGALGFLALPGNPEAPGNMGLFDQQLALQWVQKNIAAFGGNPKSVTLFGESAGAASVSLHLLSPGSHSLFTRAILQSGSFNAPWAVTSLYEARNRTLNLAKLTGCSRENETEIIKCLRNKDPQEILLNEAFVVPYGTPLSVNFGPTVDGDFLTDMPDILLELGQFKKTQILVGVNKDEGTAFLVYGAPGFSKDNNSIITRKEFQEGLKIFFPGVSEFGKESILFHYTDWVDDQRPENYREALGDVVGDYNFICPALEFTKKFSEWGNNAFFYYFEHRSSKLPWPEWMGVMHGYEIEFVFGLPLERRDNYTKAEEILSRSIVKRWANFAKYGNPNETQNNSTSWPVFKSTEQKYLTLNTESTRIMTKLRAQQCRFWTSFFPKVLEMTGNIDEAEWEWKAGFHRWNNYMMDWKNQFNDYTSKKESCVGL

Cholinesterase [4] = target: T2, Cholinesterase; test: Inhibition of BChE (unknown origin) using butyrylthiocholine chloride as substrate […] measured after 30 mins by Ellman method
[5] = target: Cholinesterases; ACHE & BCHE (Homo sapiens) (UniProt P06276+P22303); test: Selectivity ratio of IC50 for AChE (unknown origin) to IC50 for BChE (unknown origin)
Chain of Cholinesterases; ACHE & BCHE (Homo sapiens) (P06276 whole entry, looked up): as the sequence (P06276 whole entry) above
Chain of Cholinesterases; ACHE & BCHE (Homo sapiens) (P22303 whole entry, looked up): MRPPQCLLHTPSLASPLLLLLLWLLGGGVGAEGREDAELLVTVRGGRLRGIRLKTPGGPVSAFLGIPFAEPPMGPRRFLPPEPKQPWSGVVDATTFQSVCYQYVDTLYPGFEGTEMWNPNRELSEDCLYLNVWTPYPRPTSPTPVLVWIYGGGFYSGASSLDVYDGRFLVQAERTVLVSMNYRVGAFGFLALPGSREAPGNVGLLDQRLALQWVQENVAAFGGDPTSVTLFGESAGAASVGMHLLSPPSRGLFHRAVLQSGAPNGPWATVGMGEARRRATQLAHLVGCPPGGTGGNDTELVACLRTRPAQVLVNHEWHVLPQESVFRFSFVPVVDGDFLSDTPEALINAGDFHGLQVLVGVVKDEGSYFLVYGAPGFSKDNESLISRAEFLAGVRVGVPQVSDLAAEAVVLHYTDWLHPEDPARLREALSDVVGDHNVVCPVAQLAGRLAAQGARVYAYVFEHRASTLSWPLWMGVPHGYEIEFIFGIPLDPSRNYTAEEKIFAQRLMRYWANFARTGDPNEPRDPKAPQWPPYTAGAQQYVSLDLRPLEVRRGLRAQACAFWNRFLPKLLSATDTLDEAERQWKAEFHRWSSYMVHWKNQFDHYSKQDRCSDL
In short: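 Ratio of IC50 for AChE to IC50 for BChE, both measured by Ellman assay. Each IC50 is the mean of three independent experiments.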

Acetylcholinesterase [6] = target: T1, Acetylcholinesterase; test: Inhibition of AChE (unknown origin) using acetylthiocholine iodide as substrate at 0.25 mM preincubated for 30 mins before substrate addition measured after 30 mins by Ellman method relative to control
Cholinesterase [7] = target: T2, Cholinesterase; test: Inhibition of BChE (unknown origin) using butyrylthiocholine chloride as substrate at 0.25 mM preincubated for 30 mins before substrate addition measured after 30 mins by Ellman method relative to control

T1 sequence (P22303 whole entry): as the sequence (P22303 whole entry, looked up) above

Row | Compound | inhibition (Acetylcholinesterase [1]) | IC50 (Acetylcholinesterase [2]) | inhibition (Cholinesterase [3]) | IC50 (Cholinesterase [4]) | Ratio IC50 [5] | inhibition (Acetylcholinesterase [6]) | inhibition (Cholinesterase [7])
1 | Cc1ccccc1-c1nnc(-c2ccc3c(c2)CO[C@@]3(CCCN(C)C)c2ccc(F)cc2)[nH]1 | 88.6% | 9.52 µM | 85% | 99.7 µM | 0.095 |  | 
2 | CN(C)CCC[C@@]1(c2ccc(F)cc2)OCc2cc(-c3nnc(-c4cccc(F)c4)[nH]3)ccc21 | 32.2% | < 500 µM | 82.9% | 44.8 µM | < 11.2 |  | 
3 | CN(C)CCC[C@@]1(c2ccc(F)cc2)OCc2cc(-c3nnc(-c4cccc([N+](=O)[O-])c4)[nH]3)ccc21 | 81.7% | 138 µM | 79.2% | 105 µM | 1.32 |  | 
4 | CN(C)CCC[C@@]1(c2ccc(F)cc2)OCc2cc(-c3nnc(-c4ccc(I)cc4)[nH]3)ccc21 | 30.5% | > 500 µM | 85.6% | 161 µM | > 3.11 |  | 
5 | COc1cccc(-c2nnc(-c3ccc4c(c3)CO[C@@]4(CCCN(C)C)c3ccc(F)cc3)[nH]2)c1 | 89.7% | 124 µM | 91% | 103 µM | 1.2 |  | 
6 | CN(C)CCC[C@@]1(c2ccc(F)cc2)OCc2cc(-c3nnc(-c4cccc(O)c4)[nH]3)ccc21 |  | < 500 µM |  | 119 µM | < 4.22 | 39.3% | 61.7%
7 | CN(C)CCC[C@@]1(c2ccc(F)cc2)OCc2cc(-c3nnc(-c4ccc(Br)cc4)[nH]3)ccc21 | 15.6% |  | 50.6% | 492 µM |  |  | 
8 | CN(C)CCC[C@@]1(c2ccc(F)cc2)OCc2cc(-c3nnc(-c4cccc(N)c4)[nH]3)ccc21 | 29.9% | > 500 µM | 73.5% | 188 µM | > 2.67 |  | 
9 | CN(C)CCC[C@@]1(c2ccc(F)cc2)OCc2cc(-c3nnc(-c4cccc(Cl)c4)[nH]3)ccc21 | 57.4% | 413 µM | 79.9% | 26.5 µM | 15.7 |  | 
10 | CN(C)CCC[C@@]1(c2ccc(F)cc2)OCc2cc(-c3nnc(-c4ccc(F)cc4)[nH]3)ccc21 | 71.5% | 261 µM | 92.5% | 5.31 µM | 49.1 |  | 
11 | COc1ccccc1-c1nnc(-c2ccc3c(c2)CO[C@@]3(CCCN(C)C)c2ccc(F)cc2)[nH]1 | 80.4% | 161 µM | -2.13% |  |  |  | 
12 | Cc1ccc(-c2nnc(-c3ccc4c(c3)CO[C@@]4(CCCN(C)C)c3ccc(F)cc3)[nH]2)cc1 | 16% |  | 91% | 152 µM |  |  | 
13 | CN(C)CCC[C@@]1(c2ccc(F)cc2)OCc2cc(-c3nnc(-c4ccccc4I)[nH]3)ccc21 | 72.3% | 310 µM | 84.5% | 25.9 µM | 12 |  | 
14 | CN(C)CCC[C@@]1(c2ccc(F)cc2)OCc2cc(-c3nnc(-c4ccc(O)cc4)[nH]3)ccc21 | 59.2% | 388 µM | 78.7% | 140 µM | 2.76 |  | 
15 | CN(C)CCC[C@@]1(c2ccc(F)cc2)OCc2cc(-c3nnc(-c4ccc(N)cc4)[nH]3)ccc21 | 15.3% |  | 72.1% | 119 µM |  |  | 
16 | CN(C)CCC[C@@]1(c2ccc(F)cc2)OCc2cc(-c3nnc(-c4ccc(Cl)cc4)[nH]3)ccc21 | 91.6% | 6.71 µM | 73.7% | 151 µM | 0.044 |  | 
17 | CN(C)CCC[C@@]1(c2ccc(F)cc2)OCc2cc(-c3nnc(-c4ccccc4N)[nH]3)ccc21 | 70.2% | 360 µM | 71.7% | 111 µM | 3.25 |  | 
18 | CN(C)CCC[C@@]1(c2ccc(F)cc2)OCc2cc(-c3nnc(-c4ccccc4Cl)[nH]3)ccc21 | 19.5% |  | 79.6% | 81.4 µM |  |  | 
19 | COc1ccc(-c2nnc(-c3ccc4c(c3)CO[C@@]4(CCCN(C)C)c3ccc(F)cc3)[nH]2)cc1 | 10.3% |  | 81.2% | 168 µM |  |  | 
20 | CN(C)CCC[C@@]1(c2ccc(F)cc2)OCc2cc(-c3nnc(-c4ccccc4F)[nH]3)ccc21 |  | 188 µM |  | 4.52 µM | 41.5 | 62.1% | 93.6%
21 | CN(C)CCC[C@@]1(c2ccc(F)cc2)OCc2cc(-c3nnc(-c4ccccc4O)[nH]3)ccc21 | 16.3% |  | 80.7% | 102 µM |  |  | 
22 | Cc1cccc(-c2nnc(-c3ccc4c(c3)CO[C@@]4(CCCN(C)C)c3ccc(F)cc3)[nH]2)c1 | 88.1% | 133 µM | 71.5% | 89.2 µM | 1.49 |  | 
23 | CN(C)CCC[C@@]1(c2ccc(F)cc2)OCc2cc(-c3nnc(-c4cccc(I)c4)[nH]3)ccc21 | 25.1% | > 500 µM | 75.5% | 188 µM | > 2.67 |  | 
24 | CN(C)CCC[C@@]1(c2ccc(F)cc2)OCc2cc(-c3nnc(-c4ccc([N+](=O)[O-])cc4)[nH]3)ccc21 | 16.2% |  | 69.7% | 106 µM |  |  | 
25 | COc1cc(-c2nnc(-c3ccc4c(c3)CO[C@@]4(CCCN(C)C)c3ccc(F)cc3)[nH]2)ccc1O | 34.8% | < 500 µM | 88.6% | 24.1 µM | < 20.8 |  | 
26 | CN(C)CCC[C@@]1(c2ccc(F)cc2)OCc2cc(-c3nnc(-c4ccccc4[N+](=O)[O-])[nH]3)ccc21 | 5.09% |  | 62.9% | 297 µM |  |  | 
27 | CN(C)CCC[C@@]1(c2ccc(F)cc2)OCc2cc(-c3nnc(-c4ccccc4)[nH]3)ccc21 | 30.4% | > 500 µM | 81.8% | 129 µM | > 3.88 |  | 
28 | CN(C)CCC[C@@]1(c2ccc(F)cc2)OCc2cc(-c3nnc(-c4cccc(Br)c4)[nH]3)ccc21 | 37.9% | < 500 µM | 85.5% | 78 µM | < 6.41 |  | 
29 | CN(C)CCC[C@@]1(c2ccc(F)cc2)OCc2cc(-c3nnc(-c4ccccc4Br)[nH]3)ccc21 | 19.4% |  | 75% | 141 µM |  |  | 

— ChEMBL document CHEMBL3603773, “Synthesis of novel triazoles and a tetrazole of escitalopram as cholinesterase inhibitors” (Bioorg Med Chem, 2015)
